# Cav3 T inh – human Cav3.2 channel inhibition, primary screen; O95180; Cav3.2-expressing cells, Fluo-4 calcium fluorescence FDSS; stronger effect = lower value; B-score at 10 µM; actives 4% (n = 100,000);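 active = single-dose well whose peak fluorescence ratio is a statistical outlier from its plate by either plate-standardised score or position-corrected B-score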
# CYP2C19 inhib – inhibitors of human CYP2C19; P33261; CYP2C19 Supersomes, luciferin-H EGE luminescence, 30 min; inhibition, % at 5 µM; actives 21% (n = 96,000);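 active = CYP2C19 inhibition above a set limit at 5 µM in the primary screen, cut at about 50% in these data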;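 also: plate controls were negative control wells for no effect and 2.5 mM tranylcypromine positive control for full effect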
# Target sequence (P33261 whole entry, looked up): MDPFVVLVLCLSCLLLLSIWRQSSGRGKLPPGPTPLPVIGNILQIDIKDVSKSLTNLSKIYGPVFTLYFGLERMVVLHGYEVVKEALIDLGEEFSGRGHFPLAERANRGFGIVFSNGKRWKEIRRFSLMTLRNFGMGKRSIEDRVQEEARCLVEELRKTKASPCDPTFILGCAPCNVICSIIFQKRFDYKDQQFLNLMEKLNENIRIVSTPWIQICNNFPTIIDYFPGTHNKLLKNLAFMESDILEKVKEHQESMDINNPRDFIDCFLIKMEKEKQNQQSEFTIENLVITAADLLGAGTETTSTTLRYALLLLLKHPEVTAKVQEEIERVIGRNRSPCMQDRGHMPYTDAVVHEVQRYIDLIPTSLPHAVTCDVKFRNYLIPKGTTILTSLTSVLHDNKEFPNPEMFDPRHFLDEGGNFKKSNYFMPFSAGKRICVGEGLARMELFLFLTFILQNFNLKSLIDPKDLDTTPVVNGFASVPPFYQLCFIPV
# CYP2C9 inh – blocks human cytochrome P450 2C9 | P11712 | CYP2C9 Supersomes, luciferin-H conversion, luminescence | inhibition, % at 5 µM | actives 20% (n = 96,000) | AID 777;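 active = blocking of liver enzyme CYP2C9 beyond about 50% at 5 µM, limit read from the data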
# CYP2C19 act – increases human CYP2C19 enzyme activity. activation factor at 5 µM. 96,000 tested, under 10 active. P33261. recombinant CYP2C19, luciferin-H EGE luminescence; stronger effect = higher value; 0 = fully inhibited enzyme, 1 = untreated enzyme. AID 1025;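 active = activation factor of at least 2 at 5 µM in the primary screen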;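 also: 0 = wells with 2.5 mM tranylcypromine and 1 = vehicle-only wells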
# Rev-RRE block – HIV Rev-RRE protein-RNA interaction inhibition | inhibition, % at 8 µM | Rev peptide-RRE RNA binding, FRET | actives 0.79% (n = 97,000);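 active = inhibition above the screen-wide mean plus 3 SD, cut at about 35% in these data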;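 also: 0% = median DMSO wells and 100% = median Neomycin B control wells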
# Target sequence (P05866 whole entry, looked up): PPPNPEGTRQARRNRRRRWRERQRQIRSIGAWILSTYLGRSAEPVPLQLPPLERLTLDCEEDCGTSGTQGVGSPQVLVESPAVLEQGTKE
#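 Test system – labelled RRE RNA duplex and labelled Rev peptide · Signal – fluorescein-to-Cy5 FRET, 480 nm excitation · Evaluation – % inhibition of FRET ratio versus controls · Benchmarks – DMSO low control, neomycin B high control · Incubation – 5 min RNA-compound premix plus 15 min binding step, 25 °C · Medium – HEPES pH 7.5 salt buffer with EDTA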
# CYP2C9 activ – increases human cytochrome P450 2C9 activity. P11712. actives 1.4% (n = 96,000). activation factor at 5 µM. recombinant CYP2C9, luciferin-H conversion, luminescence; stronger effect = higher value; factor 1 = untreated enzyme, 0 = blocked;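 active = activation factor of 2 or more for CYP2C9 at a 5 µM dose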;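 also: 0 = sulfaphenazole-blocked wells and 1 = vehicle-only wells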
# An asterisk follows results filed as active; . = no result given. This is a sample that favours compounds with a hit; in the whole collection about 27% have one here.
SMILES,Cav3 T inh,CYP2C19 inhib,CYP2C9 inh,CYP2C19 act,Rev-RRE block,CYP2C9 activ
CCCCn1c(SCc2nnc(-c3ccccc3)o2)nc2c1c(=O)n(C)c(=O)n2C,0.041,64*,77*,0.4,11,0.2
O=C(NCCSCc1ccccc1)c1cc(S(=O)(=O)N2CCOCC2)ccc1F,.,51*,70*,0.5,.,0.3
CCCc1cc(-c2[nH]ncc2-c2ccc(C(=O)OCC)o2)c(O)cc1O,-0.081,70*,98*,0.3,9,0
Nc1nc(SCc2nc(-c3ccccc3)no2)[nH]c(=O)c1-c1ccccc1,-0.97,73*,82*,0.3,7,0.2
CN1CCN(C(=O)Cn2c(=O)oc3cc(S(=O)(=O)NCc4ccccc4)ccc32)CC1,0.54,13,50*,0.9,4,0.5
Cc1ccc(CNC(=O)CCCC(=O)O)cc1,0.51,-11,14,1.1,5,0.9
CC1=C(C#N)C(Nc2cccc(C)n2)(C(F)(F)F)C(=O)N1 (configuration not stated),0.21,75*,-7,0.2,4,1.1
CN(C)c1ccc(N2[C@@H](CC(=O)O)c3cc(C(F)(F)F)ccc3S2(=O)=O)cc1,1,.,.,.,.,.
Cc1ccc(/C=C/C(O)=C2/C(=O)N(C)C3(C)CC2c2ccccc2O3)cc1 (configuration not stated),-2.4,33,26,0.7,8,0.7
CCOC(=O)c1oc2ccc(S(=O)(=O)Nc3ccc4c(c3)n(C)c(=O)n4C)cc2c1C,0.63,79*,94*,0.2,14,0.1
CCOC(=O)c1ccc(NC(=O)N2CCN(CCc3ccccc3)CC2)cc1,-0.21,43,66*,0.6,9,0.3
Cc1ccc(NC(=O)CCC(=O)OC(C(=O)c2ccc(C)c(C)c2)c2ccccc2)c(C)c1 (configuration not stated),-0.084,24,14,0.8,4,0.9
Cc1nc2ccc(NC(=O)c3cccs3)cc2c(=O)n1Cc1ccc(Cl)cc1,-2.5,79*,68*,0.2,8,0.3
O=C1C=C(NCc2ccco2)C2(CCCCC2)O1,0.73,8,7,0.9,7,0.9
Cc1ccc(N/N=C/c2c(O)cc(C)oc2=O)cc1,-0.16,37,50*,0.6,1,0.5
Cc1cccc(NC(=O)C2CCCN(C(=O)Nc3ccccc3)C2)c1C (configuration not stated),1.4,27,23,0.7,-4,0.8
CC(NC(=O)c1ccc(N(C)C)cc1)C1CC2CCC1C2 (configuration not stated),0.09,7,15,0.9,4,0.9
Cn1c(=O)[nH]c(=O)c2c1nc(Br)n2CCSc1nc2ccccc2o1,-0.77,24,23,0.8,10,0.8
Cc1ccc(CCNC(=O)C2CCCN2S(=O)(=O)c2ccc3c(c2)CCC(=O)N3)cc1 (configuration not stated),0.24,2,27,1,1,0.7
COc1ccccc1NC(=O)CSc1nc(N)cc(N)n1,0.41,72*,-73,0.3,3,1.7
CC1CN(C(=O)CN2C(=O)c3ccccc3S2(=O)=O)CC(C)O1 (configuration not stated),0.66,14,18,0.9,10,0.8
Cc1ccc(NC(=O)COc2ccccc2)c(NC(=O)c2ccccc2C)c1,-1.2,.,.,.,6,.
COc1cc(NC(=O)CN2CCN(c3ccccc3F)CC2)cc(OC)c1,.,22,34,0.8,.,0.7
O=C(CN1CCC(n2nnc3cc(C(F)(F)F)ccc32)CC1)Nc1ccc2c(c1)OCCO2,-3,82*,87*,0.2,2,0.1
O=C1CC(N(O)c2ccccc2)C(=O)N1Cc1ccccc1 (configuration not stated),-0.18,78*,1,0.2,.,1
SMILES,Cav3 T inh,CYP2C19 inhib,CYP2C9 inh,CYP2C19 act,Rev-RRE block,CYP2C9 activ
Cc1noc(C)c1COc1cccc(C(=O)OCCOc2ccc(F)cc2)c1,-2.1,98*,89*,0,13,0.1
Cc1cc(Cl)ccc1OCC(=O)N1C(C)CCCC1C (configuration not stated),0.18,34,-8,0.7,10,1.1
COc1ccc(OC)c(C2=NOC(C(=O)Nc3ccccc3SC)C2)c1 (configuration not stated),-3,86*,-33,0.1,11,1.3
Cc1ccc(C2CC2C(=O)NNC(=S)Nc2cccc(Cl)c2)cc1 (configuration not stated),.,.,.,.,-3,.
Cc1nc2c(C(=O)N3CCCC3)cnn2c(C)c1Cc1c(F)cccc1Cl,0.69,54*,-20,0.5,3,1.2
COc1ccc(C2(NC(C)=O)CCN(C(=O)c3ccco3)CC2)cc1,0.009,29,40,0.7,5,0.6
CC(=O)c1cccc(NC(=O)C2CCCN2S(=O)(=O)c2cccc3cccnc23)c1 (configuration not stated),0.61,56*,92*,0.4,4,0.1
CCc1c(C)sc(NC(=O)CC#N)c1C#N,0.18,1,0,1,37*,1
CCN(CC)C(=O)CSc1nc2c(sc(=S)n2Cc2ccco2)c(=O)n1-c1ccccc1,-2.7,36,52*,0.6,7,0.5
COc1cccc(-n2c(SC)nnc2-c2c[nH]c3ccccc23)c1,0.091,62*,34,0.4,10,0.7
O=C(Nc1ccc(S(=O)(=O)Nc2ncccn2)cc1)c1ccc(Br)s1,0.067,0,18,1,10,0.8
O=C(CN1C(=O)C2CC=CCC2C1=O)NC1CCCc2ccccc21 (configuration not stated),0.68,-18,5,1.2,1,0.9
COc1ccc(CN(CCCN2CCOCC2)C(=O)Nc2cccc(Cl)c2)cc1OC,0.64,80*,97*,0.2,8,0
CCNc1nc(Oc2ccc(C(=O)OC)cc2)nc(N(C)C)n1,0.28,.,.,.,8,.
CCOc1cc(N2CCOCC2)c(OCC)cc1NC(=O)COC(=O)CCc1c[nH]c2ccccc12,0.54,4,6,1,3,0.9
Cc1ccc2sc(NC(=O)CSc3nc(C)cc(C)c3C#N)nc2c1,-0.053,68*,68*,0.3,9,0.3
CCCSc1nn2c(=O)c3ccccc3nc2s1,0.074,79*,49,0.2,5,0.5
Cc1cc(NC(=O)CSc2n[nH]c(-c3cccs3)n2)no1,-0.13,33,46,0.7,6,0.5
COc1ccc(-c2noc(CCC(=O)Nc3ccc(C)c(C)c3)n2)cc1,6.3e-05,39,58*,0.6,6,0.4
Cc1cc(C(=O)N2CCCCCC2)cs1,0.052,58*,-7,0.4,3,1.1
CC(C)=CC(=O)OCC(=O)Nc1nc(C)c(Cl)cc1Cl,0.012,83*,42,0.2,.,0.6

# Compound activity: PubChem, several laboratories
